CHOP inhibitor: CHOP inhibition in unfolded protein response; actives 3.8% (n = 220,000); inhibition, % at 10 µM; CHO-K1 CHOP-promoter luciferase, tunicamycin-induced, 15-18 h;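 active = compounds that reduced the stress-induced luciferase reporter signal by more than about 70% of percent inhibition, limit read from the data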;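 note: 0% = tunicamycin plus vehicle and 100% = wells without tunicamycin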
PREPL inhibitor: human PREPL enzyme inhibition; actives 0.68% (n = 320,000); AID 2751; inhibition, % at 5.96 µM; recombinant PREPL, fluorescence polarization activity-based probe; Q4J6C6; in the data active = inhibition above about 43%;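 note: 0% = enzyme with DMSO and 100% = wells lacking enzyme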
Target sequence (Q4J6C6 whole entry, looked up): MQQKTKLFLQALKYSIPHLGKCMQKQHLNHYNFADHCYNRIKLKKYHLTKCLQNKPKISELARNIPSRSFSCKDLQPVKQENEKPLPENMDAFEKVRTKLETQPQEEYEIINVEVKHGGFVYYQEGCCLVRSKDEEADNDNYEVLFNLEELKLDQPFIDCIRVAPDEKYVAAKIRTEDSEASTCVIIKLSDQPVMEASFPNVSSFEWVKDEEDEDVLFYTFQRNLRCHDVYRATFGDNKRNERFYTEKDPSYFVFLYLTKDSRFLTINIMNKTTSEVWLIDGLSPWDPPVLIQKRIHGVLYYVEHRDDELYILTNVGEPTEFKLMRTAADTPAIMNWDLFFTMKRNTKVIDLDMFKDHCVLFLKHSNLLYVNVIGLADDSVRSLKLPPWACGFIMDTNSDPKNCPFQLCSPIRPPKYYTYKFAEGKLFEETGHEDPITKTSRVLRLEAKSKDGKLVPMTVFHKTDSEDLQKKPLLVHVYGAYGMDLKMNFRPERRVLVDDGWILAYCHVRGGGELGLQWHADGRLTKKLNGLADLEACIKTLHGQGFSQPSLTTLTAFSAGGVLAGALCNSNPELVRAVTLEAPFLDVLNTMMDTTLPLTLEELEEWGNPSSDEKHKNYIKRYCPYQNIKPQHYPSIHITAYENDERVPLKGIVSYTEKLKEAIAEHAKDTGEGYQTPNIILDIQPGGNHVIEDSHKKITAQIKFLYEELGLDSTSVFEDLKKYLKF
NR3A LBD binder: NR3A (human) ligand-binding domain modulation; NR3A LBD differential scanning fluorimetry, Tm shift; 0% = protein alone, 100% = glycine-bound protein; Tm shift relative to glycine control, % at 25 µM; actives 2.5% (n = 340,000);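 active = melting temperature shift of at least 10% of the positive control shift, at one fixed dose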
CSC inhib: cancer stem cell inhibition; cancer stem cell-like cells viability, luminescence; inhibition, % at 7.5 µM; actives 1.1% (n = 300,000); in the data active = inhibition above about 75%; tested in HMLE shEcad cells
T cruzi repl: T. cruzi replication inhibition | actives 1.4% (n = 300,000) | AID 1885 | inhibition, % (test concentration not listed) | T. cruzi beta-gal in NIH3T3, luminescence, 90 h;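 active = mean inhibition across valid replicates above about 55%, limit read from the data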;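 note: signal also drops with host cell toxicity which is not excluded here; 0% = plate median of DMSO wells and 100% = zero luminescence signal; higher percent means less beta-gal luminescence so fewer parasites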
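Material: NIH/3T3 host cells with β-galactosidase reporter T. cruzi; Input: 5,000 host fibroblasts per well; Medium: DMEM, 2% fetal bovine serum; Compound: 50 nL DMSO compound solution per well; Schedule: 3 h host attachment, then at least 90 h co-culture; Detection: luminescent β-galactosidase signal after 60 min lysis.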
Beta apoptosis: blocks beta cell apoptosis. actives 0.8% (n = 300,000). INS-1E cytokine-induced death, ATP luminescence, 48 h; percent of positive-control rescue, neutral wells zero. protection from apoptosis, % (no concentration beside the values). AID 435005;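 active = Every replicate reaches about 75%, or at least half do and their mean reaches it too, limit read from the data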;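 note: 0% = cytokine-treated negative control wells and 100% = positive control rescue; higher means more ATP so stronger rescue from cytokine killing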
CHOP inh conf: confirmation of CHOP induction inhibitors. shares compounds with CHOP inhibitor. CHO-CHOP promoter luciferase reporter, tunicamycin-induced, luminescence. inhibition, % at 10 µM. actives 45% (n = 2,100). AID 504437;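 active = mean of three repeat readings of reporter signal inhibition above a set limit, cut at about 70% in these data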;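 note: 0% = tunicamycin plus vehicle and 100% = wells lacking tunicamycin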
An asterisk follows results filed as active; x = not tested or not shown. Shown are actives, neighbours in structure and some others; about 6.7% of the full set was active somewhere.

SMILES	CHOP inhibitor	PREPL inhibitor	NR3A LBD binder	CSC inhib	T cruzi repl	Beta apoptosis	CHOP inh conf
CCOc1ccc2nc(NC(=O)CSc3nc4c(c(=O)n(C)c(=O)n4C)n3C(C)C)sc2c1	105*	14	-1	3	14	-21	84*
CCOc1ccc(NC(=S)NC(=O)/C=C/c2ccc(C)cc2)c([N+](=O)[O-])c1	63	-11	1	-3	25	71	x
CCCCC(=O)Nc1sc2c(c1C(=O)OCC)CCC(C=O)=C2Cl	117*	7	x	42	-5	4	-2
CCSc1nc2ccccc2n1C(=O)/C=C\c1ccc(OC)c(OC)c1	110*	10	-13	-66	-20	50	111*
O=C(CSc1n[nH]c(-c2ccc(Br)cc2)n1)N1CCOCC1	x	8	1	11	x	10	x
CCOCCn1ccc2c(OCC(=O)NCc3ccccc3)cccc2c1=O	x	9	2	-4	-15	x	x
CCOC(=O)C(=CNc1cc(C)nn1-c1ccc(Cl)cc1)C(=O)OCC	104*	14	2	-9	17	-2	14
CC(=O)c1c(C)oc2c1cc(O)c1ccccc12	-17	-2	0	1	-4	-2	x
COc1ccc(C(OCC(O)CN2CCC(O)CC2)c2ccc(OC)cc2)cc1 (centres undefined)	x	24	3	-6	3	0	x
N/C(=N\OC(=O)c1ccc(Cl)cc1Cl)c1ccccc1	41	10	-24	2	10	4	x
CCOc1ccc(CN2CCN(Cc3cnn(CC)c3C)CC2CCO)cc1 (centres undefined)	-6	5	-4	20	26	-4	x
Cc1ccc(NC(=O)C(=O)NCC2OCCc3ccccc32)cc1 (centres undefined)	105*	2	0	-3	9	-6	102*
CC(/C=C/c1ccco1)=N\NC(=O)c1cccnc1	-45	15	-1	x	6	x	x
Cn1c(=O)c2ncn(CC(=O)Nc3nc(-c4ccc(Cl)cc4)cs3)c2n(C)c1=O	100*	-20	-1	-3	3	-4	61
CCOc1cc(CNc2ccc(O)cc2)cc(Br)c1OCc1ccccc1F	110*	21	0	38	15	16	63
CN1CCN(C(=O)CN(C)S(=O)(=O)c2cc(Cl)ccc2Cl)CC1	x	-4	-4	-6	1	-3	x
CCN(CC)CCOC(=O)c1ccc(NC(=O)/C=C/c2cccs2)cc1	50	-5	5	-6	31	-8	x
OC(CN1CCN(c2cccc(C(F)(F)F)c2)CC1)c1c[nH]c2ccccc12 (centres undefined)	97*	37	0	x	19	-5	47
Nc1ccc2oc(-c3cc(Br)ccc3Cl)nc2c1	97*	6	0	39	-13	-4	74*
Cc1noc(C)c1CSCc1ccc(Cl)cc1	8	13	2	x	-5	3	x
CCCOC(=O)c1cccc(Nc2nc(-c3cccnc3)nc3ccccc23)c1	96*	-10	-17	72	65*	30	56
COc1cc(OC)cc(C(=O)N[C@H](C(=O)Nc2nc(-c3ccc(OC)c(OC)c3)cs2)C(C)C)c1	101*	15	-3	11	21	4	56
C=C(C)COc1ccc(-c2n[nH]c(C)c2Oc2ccccc2OC)c(O)c1	107*	12	9	-7	6	7	115*
O=S(=O)(Nc1cc(Sc2ncn[nH]2)c(O)c2ccccc12)c1ccccc1	106*	x	-1	x	x	x	77*
COc1ccc(-c2[nH]c(-c3ccc(Cl)cc3)nc2SCC(=O)Nc2nccs2)cc1	98*	18	11*	26	26	29	33
SMILES	CHOP inhibitor	PREPL inhibitor	NR3A LBD binder	CSC inhib	T cruzi repl	Beta apoptosis	CHOP inh conf
CC(C)c1ccc(O)c(NC(=S)NC(=O)c2ccc3c(c2)OCO3)c1	x	11	9	22	-18	5	x
O=C(COc1ccc(Br)cc1)NCCNC(=O)c1ccccn1	x	-4	0	-11	-15	4	x
CCCn1c(=O)c(C(=O)N/N=C/c2ccccc2F)c(O)c2ccccc21	68	0	1	x	-14	4	x
CC(C)C(=O)NNC(=O)c1cc2sccc2s1	-4	-10	2	-1	x	1	x
Oc1ccc(-c2nnc(SCC3CCCCC3)o2)cc1	107*	-8	-4	71	49	1	35
CCOc1ccc(-c2cccc(NC(=O)c3cccs3)c2)nn1	x	10	-7	x	-11	7	x
Cc1ccc(CNCc2cc3c(C(C)(C)C)nn(-c4ccccc4)c3[nH]c2=O)cc1	108*	13	-4	15	29	3	71*
O=C(CCCCCNc1nc(=S)[nH]c2ccccc12)NCCC1=CCCCC1	101*	-5	-2	-10	-4	8	22
N#Cc1c(NCCN)nc(-c2ccccc2)c2c1CCCC2	108*	28	-4	10	15	5	59
N=c1n(CC(=O)c2ccc([N+](=O)[O-])cc2)c2ccccc2n1Cc1ccc(Cl)cc1	105*	-51	-7	6	22	3	122*
CC(NC(=O)N1CCN(c2ccccc2F)CC1)c1ccc(F)c(F)c1 (centres undefined)	x	22	4	11	8	3	x
C=CCc1cc(C)ccc1OCC(O)CN1CCN(c2ccccc2)CC1 (centres undefined)	106*	11	-8	22	16	-10	96*
CCOc1ccc(OCC(=O)Nc2ccc(OC)cc2)cc1	24	6	-18	8	7	x	x
O=C(Nc1ccc([N+](=O)[O-])cc1)C1CC1(c1ccccc1)c1ccccc1 (centres undefined)	50	-6	6	21	42	-6	x
CC(C)CC(=O)/C(=C\c1ccc(Cl)cc1Cl)n1cncn1	109*	x	1	x	45	x	3
Oc1ccccc1-c1cc(-c2ccccc2Cl)[nH]n1	99*	-17	9	29	4	6	10
Nc1ncnc2c1ncn2[C@@H]1O[C@H](CNC(=O)[C@@H]2CCC(=O)N2)[C@@H](O)[C@H]1O	x	x	3	x	x	x	x
O=C(C1CCC(=O)N(C2CCCC2)C1)N1CCC(Oc2ccccc2Cl)CC1 (centres undefined)	x	32	-2	0	5	0	x
COCCCn1c(SCC(=O)N2CCOCC2)nc2ccccc2c1=O	x	-9	-1	-5	2	1	x
COc1ccc(CNC(=O)CS(=O)(=O)Cc2nc(-c3cccc(OC)c3)oc2C)cc1	x	0	0	-2	23	5	x
O=C(CNc1cccc2ccccc12)N/N=C/C(Br)=C/c1ccccc1	106*	24	16*	47	-20	-9	10
Cc1[nH]c(C)c(S(=O)(=O)N2CCN(c3ccccc3F)CC2)c1C(=O)N1CCCCC1	x	17	-1	-15	0	x	x

Screening data (PubChem BioAssay)
